In series [1] the test system is L1210. Kind of series: Ratio of spermidine Km to compound Ki for polyamine transport system in mouse L1210 cells. The class given is cell-based. The gist of the method:
(§1)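 2 × 10^6 L1210 cells in 0.6 mL HBSS/20 mM HEPES, 10 min uptake at 37 °C of 1 μM [14C]spermidine with increasing competitor concentrations. IC50 obtained by iterative sigmoidal curve fitting, Ki by Cheng-Prusoff. Spermidine Km from Lineweaver-Burke analysis of uptake at rising labelled substrate. Mean ± SD, three determinations.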

In series [2] the test system is L1210. Kind of series: Cytostatic toxicity against mouse L1210 cells expressing polyamine transport system after 48 hrs by MTT assay. The format is ADME, cell-based. As to conditions: l1210, 48 h. In short, it runs like this: (§2)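 L1210 cells seeded at 5 × 10^4 cells/mL in RPMI 1640 with 10% FCS and 2 mM aminoguanidine, 37 °C, 5% CO2. Compound added at seeding, 48 h exposure. Growth read as MTT formazan absorbance at 540 nm. Growth taken relative to untreated control cells. Means of three or more experiments.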

Series [3] in a line: Inhibition of [14C]spermidine uptake at polyamine transport system in mouse L1210 cells after 10 mins. The class given is cell-based. The gist of the method:
as §1

Series [4] has as its system L1210. Kind of series: Drug uptake in mouse L1210 cells expressing polyamine transport system after 24 hrs by HPLC. The format is ADME, cell-based. As to conditions: l1210, 24 h. In short, it runs like this: (§3)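 Compound given at 0.1 to 100 μM for 24 h exposure; medium RPMI 1640/10% FCS with 2 mM aminoguanidine. CHO cells seeded at 2 × 10^5 cells/mL and dosed 24 h after seeding. L1210 cells seeded at 4 × 10^4 cells/mL and dosed at seeding. Cells washed thrice in cold 0.14 M NaCl, sonicated in 0.2 N HClO4. Extracts analysed by ion-pair C18 HPLC with post-column OPA/N-acetylcysteine fluorescence (ex 345, em 455 nm). Protein measured on pellet.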

Series [5] concerns L1210. Briefly: Drug uptake in mouse L1210 cells expressing polyamine transport system in presence of ornithine decarboxylase inhibitor DFMO after 48 hrs by HPLC. Particulars: l1210, 48 h.
In the next series the test system is CHO. Briefly: Drug uptake in CHO cells expressing polyamine transport system after 24 hrs by HPLC. The format is ADME, cell-based, Cricetulus griseus. As to conditions: chinese hamster. The gist of the method:
as §3

Series [6] in a line: Cytostatic toxicity against mouse L1210 cells expressing polyamine transport system assessed as cell viability at 100 uM after 48 hrs by trypan blue assay. The class given is ADME, cell-based. The gist of the method:
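L1210 cells exposed 48 h to 100 μM compound, viability scored by Trypan blue exclusion.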

Series [7] in a line: Cytostatic toxicity against mouse L1210 cells expressing polyamine transport system assessed as reduction in cell growth at 10 uM after 48 hrs by MTT assay. The format is ADME, cell-based. The gist of the method: as §2
In series [8] the test system is L1210. Briefly: Inhibition of reversion of DFMO-induced cytostatic effect against mouse L1210 cells expressing polyamine transport system at 20 uM pretreated with 100 uM putrescine for 24 hrs after DFMO addition measured after 48 hrs by MTT assay. The class given is functional, cell-based. The gist of the method: (§4)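 L1210 cells seeded in 5 mM DFMO. After 24 h, free putrescine, spermidine or spermine added with or without 20 μM test compound. Growth measured by MTT assay 48 h later.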

Series [9] relates to L1210. Briefly: Cytostatic toxicity against mouse L1210 cells expressing polyamine transport system assessed as effect on cell growth upto 20 uM after 48 hrs by MTT assay. The class given is ADME, cell-based. Particulars: l1210, 48 h. The gist of the method: as §2
Series [10] concerns L1210. Briefly: Inhibition of reversion of DFMO-induced cytostatic effect against mouse L1210 cells expressing polyamine transport system at 20 uM pretreated with 1 uM spermine for 24 hrs after DFMO addition measured after 48 hrs by MTT assay. The class given is functional, cell-based. The gist of the method:
as §4

Series [11] deals with L1210. Kind of series: Inhibition of reversion of DFMO-induced cytostatic effect against mouse L1210 cells expressing polyamine transport system at 20 uM pretreated with 20 uM spermidine for 24 hrs after DFMO addition measured after 48 hrs by MTT assay. The class given is functional, cell-based. In short, it runs like this: as §4
Series [12] relates to L1210. Kind of series: Ratio of drug uptake in mouse L1210 cells at 10 uM in presence of 5 mM ornithine decarboxylase inhibitor DFMO to drug uptake in mouse L1210 cells at 10 uM after 48 hrs by HPLC. The class given is ADME, cell-based. As to conditions: l1210, 48 h. In short, it runs like this: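 L1210 cells seeded at 4 × 10^4 cells/mL and given 10 μM conjugate at seeding, ±5 mM DFMO, medium containing 2 mM aminoguanidine. Harvest at 48 h, washed in cold 0.14 M NaCl, perchloric extract. Intracellular conjugate measured by ion-pair HPLC with OPA fluorescence. Ratio is DFMO/control accumulation. Mean ± SD of three determinations; Student's t test.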

Structures can show the parent of a compound that is named as a salt. Activity calls are given as the source filed them. The rule behind the calls is not given here.

Turning to `Cl.NCCCNCCCCNCCCNC1=Nc2ccc(N)cc2CCC1`, the Ratio with L1210 [1] was found to be 12.5. Further, the Activity entry in the series on L1210 [2] was “Toxic”. The molecule further gave an inhibition constant Ki in [3] of 0.19 µM.
With `NCCCNCCCCNCCCN`, in the series with L1210 [1], the Ratio worked out at 1.77. This molecule also yielded an inhibition constant (Ki) in series [3] of 1.34 µM.
Consider `Cl.NCCCNCCCNC1=NCCCCC1`, for which, in the series with L1210 [1], the Ratio worked out at 0.015. Also, the values for the Drug uptake entry in the series on L1210 [4], in the series on L1210 [5] and in the series on CHO were “Dose-dependent effect”, “Active” and “Dose-dependent effect”, respectively. Further, the Ki in series [3] is 161 µM.
`COc1ccc2c(c1)CCCC(NCCCNCCCCNCCCN)=N2.Cl`: the Ratio with L1210 [1] was 10.3. Moreover, the Activity entry with L1210 [2] was “Toxic”. Besides, the affinity in series [3] corresponds to a Ki of 0.23 µM.
On to `NCCCNC[C@@H](O)[C@@H](O)CNCCCNC1=Nc2ccccc2CCC1`, for which the Ratio in the series with L1210 [1] worked out at 1.05. This molecule also registered a Ki in [3] of 2.25 µM.
As for `NCCCCNCCCCNCCCCNC1=Nc2ccccc2CCC1`, the Ratio in the series on L1210 [1] stood at 11.9. Besides, the affinity in series [3] corresponds to a Ki of 0.2 µM.
Consider `NCCCCN` [PUTRESCINE DIHYDROCHLORIDE], for which the Ratio in the series with L1210 [1] is 0.011. The molecule also displayed a Ki in [3] of 208 µM.
Turning to `NCCCCNCCCCN` [HOMOSPERMIDINE], the Ratio in the series with L1210 [1] is 1.03. Moreover, in series [3], the affinity, expressed as Ki, was 2.3 µM.
`NCCCCCCCCNC1=NCCCCC1`: the Ratio in the series on L1210 [1] stood at 0.013. Also, in series [3], the inhibition constant (Ki) was determined as 183 µM.
For `Cl.NCCCCNCCCCNC1=NCCCCC1`, in [6], the viability at 48 h, 100 µM was over 95%. Also, the Ratio in the series with L1210 [1] was 0.43. The Drug uptake entry is recorded as “Dose-dependent effect” with L1210 [4], “Active” in the series on L1210 [5] and “Dose-dependent effect” in the series on CHO. For the same molecule, the inhibition at 48 h, 10 µM in series [7] is 65%. For the same molecule, the Ki in series [3] was found to be 5.47 µM.
Take `NCCCNC[C@@H](O)[C@@H](O)CNCCCN`: the Ratio with L1210 [1] turned out to be 0.45. Also, the Ki in [3] stood at 5.27 µM.
With `NCCCCCCCCN`, the Ratio in the series on L1210 [1] was determined as 0.098. Further, the Ki in series [3] is 24.1 µM.
With `NCCCNCCCNCCCNC1=Nc2ccccc2CCC1`, in the series on L1210 [1], the Ratio was determined as 2.69. Moreover, the Ki in series [3] was found to be 0.88 µM.
As for `Cl.NCCCNCCCCNCCCNC1=Nc2ccc([N+](=O)[O-])cc2CCC1`, the Ratio in the series on L1210 [1] was 19.8. Also, the inhibition result in the series with L1210 [8], with L1210 [10] and in the series on L1210 [11] was “Active” in each case. In the series with L1210 [9], the Activity entry was “Non-toxic”. Besides, the inhibition constant Ki in series [3] worked out at 0.12 µM.
With `NCCCCCNCCCN`, in the series with L1210 [1], the Ratio was 0.29. This molecule also showed an inhibition constant (Ki) in series [3] of 8.03 µM.
On to `NCCCNCCCN` [NORSPERMIDINE TRIHYDROCHLORIDE], for which the Ratio in the series with L1210 [1] is 0.46. Besides, the affinity in series [3], expressed as Ki, was 5.12 µM.
`Cl.NCCCCNCCCNC1=NCCCCC1`: in series [6], the viability at 48 h, 100 µM is over 95%. Also, the Ratio with L1210 [1] stood at 0.16; with L1210 [12], 4. The Drug uptake result in the series on L1210 [4] was “Dose-dependent effect”; in the series with L1210 [5], “Active”; in the series with CHO it was “Dose-dependent effect”. Moreover, the inhibition at 48 h, 10 µM in series [7] was 30%. Moreover, the affinity in [3] corresponds to a Ki of 14.6 µM.
Take `Cl.NCCCNCCCCNCCCNC1=Nc2ccccc2CCC1`: the Ratio in the series with L1210 [1] came to 15.8. Moreover, the figures for the Drug uptake entry in the series with L1210 [4], in the series on L1210 [5] and with CHO were “Dose-dependent effect”, “Active” and “Dose-dependent effect”, respectively. The same molecule yielded a Ki in series [3] of 0.15 µM.
`Cl.NCCCCNCCCNC1=Nc2ccccc2CCC1`: the Ratio in the series with L1210 [1] worked out at 0.54. In addition, the Drug uptake result in the series with L1210 [4] and in the series on CHO was “Dose-dependent effect” each time. The inhibition constant Ki in series [3] stood at 4.4 µM.
Regarding `Cl.Cl.NCCCCNC1=NCCCCC1`, the Ratio in the series with L1210 [1] was 0.003. Besides, the figures for the Drug uptake entry in the series with L1210 [4], in the series with L1210 [5] and in the series with CHO were “Dose-dependent effect”, “Active” and “Dose-dependent effect”, respectively. In series [3], affinity was put at a Ki of 763 µM.
Turning to `Cl.NCCCNCCCCNCCCNC1=NCCCCC1`, in the series with L1210 [1], the Ratio worked out at 6.77. Further, the values for the Drug uptake result in the series on L1210 [4], in the series with L1210 [5] and with CHO were “Dose-dependent effect”, “Active” and “Dose-dependent effect”, respectively. The molecule also returned a Ki in series [3] of 0.35 µM.
As to `NCCCCCCCCNC1=Nc2ccccc2CCC1`, the Ratio in the series with L1210 [1] was 0.019. This molecule came in with an inhibition constant (Ki) in series [3] of 126 µM.
Taken in the same sequence, the figures for `NCCCNCCCNCCCN` [NORSPERMINE] were 1.57 and 1.51 µM.
For the molecule `Cl.NCCCNCCCCNC1=NCCCCC1`, the Ratio with L1210 [1] is 0.053. The Drug uptake result in the series on L1210 [4] was “Dose-dependent effect”; with L1210 [5], “Active”; with CHO, “Dose-dependent effect”. Also, the Ki in [3] was 44.7 µM.
Consider `Cl.Cl.NCCCCNC1=Nc2ccccc2CCC1`, for which, in the series with L1210 [1], the Ratio worked out at 0.067. In addition, the Drug uptake result with L1210 [4] and with CHO was “Dose-dependent effect” each time. The molecule also came in with a Ki in [3] of 35.1 µM.
For `Cl.NCCCCCNCCCNC1=NCCCCC1`, the Ratio with L1210 [1] is 0.051. For the same molecule, the Drug uptake entry in the series with L1210 [4] is “Dose-dependent effect”; in the series on L1210 [5], “Active”; in the series with CHO, “Dose-dependent effect”. Besides, the Ki in [3] turned out to be 45.9 µM.
As for `NCCCCNCCCCNCCCCN` [HOMOSPERMINE], the Ratio in the series on L1210 [1] turned out to be 3.25. The Ki in series [3] is 0.73 µM.
Consider `Cl.NCCCNCCCCNCCCNC1=Nc2ccc(Br)cc2CCC1`, for which the Ratio in the series on L1210 [1] was 16.9. Moreover, the Activity result in the series with L1210 [2] is given as “Toxic”. This molecule also had a Ki in [3] of 0.14 µM.

The values are drawn from ChEMBL document CHEMBL1275328, “Targeting the polyamine transport system with benzazepine- and azepine-polyamine conjugates” (J Med Chem, 2010).
